Data taken from ChEMBL document CHEMBL3734675, “Synthesis, antimycobacterial and antibacterial activity of fluoroquinolone derivatives containing an 3-alkoxyimino-4-(cyclopropylanimo)methylpyrrolidine moiety” (2015).
≈ marks a conversion by molar mass, not a printed value.

What was measured:
Type in all cases: functional
[1] = tested on: Escherichia coli; assay: Antibacterial activity against extended-spectrum beta-lactamase producing Escherichia coli 14-1 after 18 to 24 hrs by two-fold serial dilution method
In short: (§1)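 Twofold serial dilution in agar media against Gram-positive and Gram-negative strains. Plates incubated at 35 °C for 18–24 h. MIC read as the lowest compound concentration giving complete inhibition of bacterial growth.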

[2] = tested on: Staphylococcus aureus; assay: Antibacterial activity against methicillin-sensitive Staphylococcus aureus 14-1 after 18 to 24 hrs by two-fold serial dilution method; in short: as §1
[3] = tested on: Escherichia coli; assay: Antibacterial activity against Escherichia coli 14-2 after 18 to 24 hrs by two-fold serial dilution method; in short: as §1
[4] = tested on: Klebsiella pneumoniae; assay: Antibacterial activity against extended-spectrum beta-lactamase producing Klebsiella pneumoniae 14-17 after 18 to 24 hrs by two-fold serial dilution method; in short: as §1
[5] = tested on: Klebsiella pneumoniae; assay: Antibacterial activity against Klebsiella pneumoniae 14-2 after 18 to 24 hrs by two-fold serial dilution method; in short: as §1
[6] = tested on: Mycobacterium tuberculosis; assay: Antimycobacterial activity against Mycobacterium tuberculosis H37Rv ATCC 27294 incubated for 7 days by microplate Alamar Blue assay; conditions: H37Rv ATCC 27294, 168 h
In short: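 Fluorescence read-out. MIC is the lowest concentration that reduces fluorescence by at least 90% relative to the mean of replicate bacterium-only controls. Isoniazid and rifampicin were included as reference drugs.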

[7] = tested on: Klebsiella pneumoniae; assay: Antibacterial activity against extended-spectrum beta-lactamase producing Klebsiella pneumoniae 14-18 after 18 to 24 hrs by two-fold serial dilution method; in short: as §1
[8] = tested on: Pseudomonas aeruginosa; assay: Antibacterial activity against Pseudomonas aeruginosa 14-15 after 18 to 24 hrs by two-fold serial dilution method; in short: as §1
[9] = tested on: Pseudomonas aeruginosa; assay: Antibacterial activity against Pseudomonas aeruginosa 14-14 after 18 to 24 hrs by two-fold serial dilution method; in short: as §1
[10] = tested on: Enterococcus faecalis; assay: Antibacterial activity against Enterococcus faecalis 14-2 after 18 to 24 hrs by two-fold serial dilution method; in short: as §1
[11] = tested on: Escherichia coli; assay: Antibacterial activity against Escherichia coli ATCC 25922 after 18 to 24 hrs by two-fold serial dilution method; in short: as §1
[12] = tested on: Staphylococcus epidermidis; assay: Antibacterial activity against methicillin-sensitive Staphylococcus epidermidis 14-2 after 18 to 24 hrs by two-fold serial dilution method; in short: as §1
[13] = tested on: Enterococcus faecium; assay: Antibacterial activity against Enterococcus faecium 14-2 after 18 to 24 hrs by two-fold serial dilution method; in short: as §1
[14] = tested on: Pseudomonas aeruginosa; assay: Antibacterial activity against Pseudomonas aeruginosa 14-16 after 18 to 24 hrs by two-fold serial dilution method; in short: as §1
[15] = tested on: Pseudomonas aeruginosa; assay: Antibacterial activity against Pseudomonas aeruginosa ATCC 27853 after 18 to 24 hrs by two-fold serial dilution method; in short: as §1
[16] = tested on: Staphylococcus aureus; assay: Antibacterial activity against methicillin-resistant Staphylococcus aureus 14-4 after 18 to 24 hrs by two-fold serial dilution method
In short: (§2)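 Agar media, standard twofold serial dilution. MIC is the lowest concentration giving complete inhibition of bacterial growth after incubation at 35 °C for 18–24 h. Ciprofloxacin and levofloxacin were run as comparators.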

[17] = tested on: Klebsiella pneumoniae; assay: Antibacterial activity against Klebsiella pneumoniae 14-1 after 18 to 24 hrs by two-fold serial dilution method; in short: as §1
[18] = tested on: Staphylococcus epidermidis; assay: Antibacterial activity against methicillin-resistant Staphylococcus epidermidis 14-21 after 18 to 24 hrs by two-fold serial dilution method; in short: as §2
[19] = tested on: Escherichia coli; assay: Antibacterial activity against Escherichia coli 14-1 after 18 to 24 hrs by two-fold serial dilution method; in short: as §1
[20] = tested on: Klebsiella pneumoniae; assay: Antibacterial activity against Klebsiella pneumoniae 14-3 after 18 to 24 hrs by two-fold serial dilution method; in short: as §1
[21] = tested on: Staphylococcus epidermidis; assay: Antibacterial activity against methicillin-resistant Staphylococcus epidermidis 14-39 after 18 to 24 hrs by two-fold serial dilution method; in short: as §2
[22] = tested on: Staphylococcus epidermidis; assay: Antibacterial activity against methicillin-resistant Staphylococcus epidermidis 14-22 after 18 to 24 hrs by two-fold serial dilution method; in short: as §2
[23] = tested on: Staphylococcus aureus; assay: Antibacterial activity against methicillin-resistant Staphylococcus aureus 14-5 after 18 to 24 hrs by two-fold serial dilution method; in short: as §2
[24] = tested on: Enterococcus faecalis; assay: Antibacterial activity against Enterococcus faecalis 14-1 after 18 to 24 hrs by two-fold serial dilution method; in short: as §1
[25] = tested on: Enterococcus faecium; assay: Antibacterial activity against Enterococcus faecium 14-5 after 18 to 24 hrs by two-fold serial dilution method; in short: as §1
[26] = tested on: Enterococcus faecium; assay: Antibacterial activity against Enterococcus faecium 14-6 after 18 to 24 hrs by two-fold serial dilution method; in short: as §1
[27] = tested on: Staphylococcus epidermidis; assay: Antibacterial activity against methicillin-resistant Staphylococcus epidermidis 14-37 after 18 to 24 hrs by two-fold serial dilution method; in short: as §2
[28] = tested on: Streptococcus pneumoniae; assay: Antibacterial activity against methicillin-resistant Streptococcus pneumoniae ATCC 19615 after 18 to 24 hrs by two-fold serial dilution method; in short: as §2
[29] = tested on: Staphylococcus aureus; assay: Antibacterial activity against methicillin-sensitive Staphylococcus aureus 14-3 after 18 to 24 hrs by two-fold serial dilution method; in short: as §1
[30] = tested on: Staphylococcus aureus; assay: Antibacterial activity against methicillin-sensitive Staphylococcus aureus 14-4 after 18 to 24 hrs by two-fold serial dilution method; in short: as §1
[31] = tested on: Escherichia coli; assay: Antibacterial activity against extended-spectrum beta-lactamase producing Escherichia coli 14-2 after 18 to 24 hrs by two-fold serial dilution method; in short: as §1
[32] = tested on: Staphylococcus aureus; assay: Antibacterial activity against Staphylococcus aureus CMCC 26003 after 18 to 24 hrs by two-fold serial dilution method; in short: as §1
[33] = tested on: Klebsiella pneumoniae; assay: Antibacterial activity against extended-spectrum beta-lactamase producing Klebsiella pneumoniae 14-19 after 18 to 24 hrs by two-fold serial dilution method; in short: as §1
[34] = tested on: Klebsiella pneumoniae; assay: Antibacterial activity against Klebsiella pneumoniae 14-4 after 18 to 24 hrs by two-fold serial dilution method; in short: as §1
[35] = tested on: Pseudomonas aeruginosa; assay: Antibacterial activity against Pseudomonas aeruginosa 14-9 after 18 to 24 hrs by two-fold serial dilution method; in short: as §1

SMILES: CCO/N=C1/CN(c2c(F)cc3c(=O)c(C(=O)O)cn4c3c2OC[C@@H]4C)CC1(C)CNC1CC1 (stereo not given in full)
- MIC [1]: 8 µg/mL (≈ 16.9 µM)
- MIC [2]: 4 µg/mL (≈ 8.47 µM)
- MIC [3]: > 128 µg/mL
- MIC [4]: 32 µg/mL (≈ 67.7 µM)
- MIC [5]: 64 µg/mL (≈ 135 µM)
- MIC90 [6]: 2.76 µg/mL (≈ 5.84 µM)
- MIC [7]: 32 µg/mL (≈ 67.7 µM)
- MIC [8]: 64 µg/mL (≈ 135 µM)
- MIC [9]: 128 µg/mL (≈ 271 µM)
- MIC [10]: 1 µg/mL (≈ 2.12 µM)
- MIC [11]: 2 µg/mL (≈ 4.23 µM)
- MIC [12]: 32 µg/mL (≈ 67.7 µM)
- MIC [13]: 16 µg/mL (≈ 33.9 µM)
- MIC [14]: 64 µg/mL (≈ 135 µM)
- MIC [15]: 64 µg/mL (≈ 135 µM)
- MIC [16]: 64 µg/mL (≈ 135 µM)
- MIC [17]: 64 µg/mL (≈ 135 µM)
- MIC [18]: 8 µg/mL (≈ 16.9 µM)
- MIC [19]: > 128 µg/mL
- MIC [20]: > 128 µg/mL
- MIC [21]: 8 µg/mL (≈ 16.9 µM)
- MIC [22]: 8 µg/mL (≈ 16.9 µM)
- MIC [23]: 16 µg/mL (≈ 33.9 µM)
- MIC [24]: 32 µg/mL (≈ 67.7 µM)
- MIC [25]: 4 µg/mL (≈ 8.47 µM)
- MIC [26]: 16 µg/mL (≈ 33.9 µM)
- MIC [27]: 4 µg/mL (≈ 8.47 µM)
- MIC [28]: 0.25 µg/mL (≈ 0.529 µM)
- MIC [29]: 0.03 µg/mL (≈ 0.0635 µM)
- MIC [30]: 0.06 µg/mL (≈ 0.127 µM)
- MIC [31]: > 128 µg/mL
- MIC [32]: < 0.008 µg/mL
- MIC [33]: 32 µg/mL (≈ 67.7 µM)
- MIC [34]: > 128 µg/mL
- MIC [35]: 64 µg/mL (≈ 135 µM)
